In ChEMBL document CHEMBL1148654, “DNA binding affinity of bisguanidine and bis(2-aminoimidazoline) derivatives with in vivo antitrypanosomal activity” (J Med Chem, 2006):
Calls of active or inactive are those of the source. The calls are words filed in the database; no cut-off is given here.

What was measured:
[1] = system: Nucleic Acid; assay: Binding affinity to Trypanosoma brucei rhodesiense DNA; format: nucleic-acid assay
[2] = system: Trypanosoma brucei brucei; assay: Activity against Trypanosoma brucei brucei STIB795 in infected NMRI mouse at 20 mg/kg, ip; format: functional, organism-based; set-up: dose 20 mg/kg
Outline: (§1)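 Mice infected ip with 1 × 10^5 (STIB 795) or 2 × 10^4 (STIB 900) bloodstream forms, in groups of four. Dosed ip once daily on days 3–6, with an untreated control group. Parasitemia checked every second day to day 14, then twice weekly to day 60. Deaths recorded for mean survival time. Cured means surviving and aparasitemic at 60 days.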

[3] = system: Trypanosoma brucei; assay: Activity against Trypanosoma brucei GVR35 in infected NMRI mouse at 20 mg/kg, ip; format: functional, organism-based; set-up: dose 20 mg/kg
[4] = system: Trypanosoma brucei brucei; assay: Antitrypanosomal activity against trypomastigotes of AT1 knockout Trypanosoma brucei brucei 427; format: functional, organism-based
[5] = system: Trypanosoma brucei brucei; assay: Antitrypanosomal activity against trypomastigotes of AT1 wild type Trypanosoma brucei brucei 427; format: functional, organism-based
[6] = system: Trypanosoma brucei rhodesiense; assay: Activity against Trypanosoma brucei rhodesiense STIB900 in infected NMRI mouse at 20 mg/kg, ip; format: functional, organism-based; set-up: dose 20 mg/kg; outline: as §1
[7] = system: Trypanosoma brucei; assay: Activity against Trypanosoma brucei GVR35 in infected NMRI mouse at 40 mg/kg, ip; format: functional, organism-based; set-up: dose 40 mg/kg
[8] = system: Trypanosoma brucei brucei; assay: Activity against Trypanosoma brucei brucei STIB795 in infected NMRI mouse at 10 mg/kg, ip; format: functional, organism-based; set-up: dose 10 mg/kg; outline: as §1

SMILES	Activity [1]	Activity [2]	other results
N=C(N)Nc1ccc(C(=O)c2ccc(NC(=N)N)cc2)cc1	Active		
c1cc(N2CCN(c3ccc(NC4=NCCN4)cc3)CC2)ccc1NC1=NCCN1	Active	Toxic	
c1cc(Nc2ccc(NC3=NCCN3)cc2)ccc1NC1=NCCN1	Active	Active	Activity [3]: inactive; IC50 [4]: 162 nM; IC50 [5]: 63.7 nM; Activity [6]: Active
CC(C)(C)OC(=O)N1CC[N+](C(=O)OC(C)(C)C)=C1Nc1ccc(Nc2ccc(NC3=[N+](C(=O)OC(C)(C)C)CCN3C(=O)OC(C)(C)C)cc2)cc1		inactive	
N=C(N)Nc1ccc(S(=O)(=O)c2ccc(NC(=N)N)cc2)cc1	inactive		
N=C(N)Nc1ccc(Cc2ccc(NC(=N)N)cc2)cc1	Active		
N=C(N)c1ccc(/N=N/Nc2ccc(C(=N)N)cc2)cc1			Activity [7]: inactive
N=C(N)Nc1ccc(N2CCN(c3ccc(NC(=N)N)cc3)CC2)cc1	Active		
N=C(N)Nc1ccc(Nc2ccc(NC(=N)N)cc2)cc1	Active	Active	IC50 [4]: 2.2 nM; IC50 [5]: 3 nM
N=C(N)c1ccc(OCCCCCOc2ccc(C(=N)N)cc2)cc1	Active		
O=S(=O)(c1ccc(NC2=NCCN2)cc1)c1ccc(NC2=NCCN2)cc1	inactive		
N=C(N)Nc1ccc(CCCCCCCCc2ccc(NC(=N)N)cc2)cc1			Activity [8]: inactive
c1cc(NC2=NCCN2)ccc1Cc1ccc(NC2=NCCN2)cc1	Active		
